Measurements from ChEMBL document CHEMBL1149879, “Ten-membered lactones from Phomopsis sp., an endophytic fungus of Azadirachta indica” (2008).
≈ marks a conversion by molar mass, not a printed value.

Tests used:
Assay type in all cases: functional
Fusarium verticillioides = test: Antifungal activity against Fusarium moniliforme YM3067 after 72 hrs by disk diffusion method
Outline: (§1)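 Paper-disk diffusion. Fungi grown on PDA at 28 °C; spores mixed into melted PDA at 1 × 10^6 spores/mL and poured into plates. Compounds in 50% aqueous DMSO, serially double diluted from 500 to 15.63 µg/mL, loaded onto sterile 6 mm paper disks. Dried disks placed on agar, incubated 28 °C for 72 h, inhibition zones then measured.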

Bipolaris maydis = test: Antifungal activity against Helminthosporium maydis YM3076 after 72 hrs by disk diffusion method; outline: as §1
Ophiostoma minus = test: Antifungal activity against Ophiostoma minus YM3429 after 72 hrs by disk diffusion method; outline: as §1
Aspergillus niger = test: Antifungal activity against Aspergillus niger YM3029 after 72 hrs by disk diffusion method; outline: as §1
Talaromyces islandicus = test: Antifungal activity against Penicillium islandicum YM3104 after 72 hrs by disk diffusion method; outline: as §1
Fusarium avenaceum = test: Antifungal activity against Fusarium avenaceum YM3065 after 72 hrs by disk diffusion method; outline: as §1
Botrytis cinerea = test: Antifungal activity against Botrytis cinerea YM3061 after 72 hrs by disk diffusion method; outline: as §1

**Q.** With `C[C@@H]1C[C@@H](O)[C@@H](O)/C=C/C=C\C(=O)O1` as the compound, how does the MIC (Fusarium verticillioides) read?
**A.** > 500 µg/mL

**Q.** And the MIC (Bipolaris maydis)?
**A.** 500 µg/mL (≈ 2520 µM)

**Q.** What about the MIC (Ophiostoma minus) of the same compound?
**A.** > 500 µg/mL

**Q.** What about the MIC (Aspergillus niger) of the same compound?
**A.** 125 µg/mL (≈ 631 µM)

**Q.** What about the MIC (Talaromyces islandicus) of the same compound?
**A.** > 500 µg/mL

**Q.** And the MIC (Fusarium avenaceum)?
**A.** > 500 µg/mL

**Q.** And the MIC (Botrytis cinerea)?
**A.** 500 µg/mL (≈ 2520 µM)

**Q.** For `CC(=O)O[C@@H]1C[C@@H](C)OC(=O)CC[C@H](O)CC1=O`, which MIC (Fusarium verticillioides) is on record?
**A.** > 500 µg/mL

**Q.** And the MIC (Bipolaris maydis)?
**A.** 500 µg/mL (≈ 1940 µM)

**Q.** And the MIC (Ophiostoma minus)?
**A.** > 500 µg/mL

**Q.** And the MIC (Aspergillus niger)?
**A.** 125 µg/mL (≈ 484 µM)

**Q.** And the MIC (Talaromyces islandicus)?
**A.** 250 µg/mL (≈ 968 µM)

**Q.** And the MIC (Fusarium avenaceum)?
**A.** > 500 µg/mL

**Q.** And the MIC (Botrytis cinerea)?
**A.** 250 µg/mL (≈ 968 µM)

**Q.** How did the MIC (Fusarium verticillioides) turn out when `CC(=O)O[C@H]1/C=C/[C@@H]2O[C@@H]2C(=O)O[C@H](C)C[C@H]1O` [7ALPHA-ACETOXYMULTIPLOLIDE A] was run?
**A.** > 500 µg/mL

**Q.** And the MIC (Bipolaris maydis)?
**A.** > 500 µg/mL

**Q.** What about the MIC (Ophiostoma minus) of the same compound?
**A.** > 500 µg/mL

**Q.** What about the MIC (Aspergillus niger) of the same compound?
**A.** 125 µg/mL (≈ 488 µM)

**Q.** And the MIC (Talaromyces islandicus)?
**A.** > 500 µg/mL

**Q.** What about the MIC (Fusarium avenaceum) of the same compound?
**A.** > 500 µg/mL

**Q.** And the MIC (Botrytis cinerea)?
**A.** > 500 µg/mL

**Q.** `CC(=O)O[C@@H]1C[C@@H](C)OC(=O)[C@H]2O[C@H]2/C=C/[C@@H]1O` [8ALPHA-ACETOXYMULTIPLOLIDE A] was tested. Which MIC (Fusarium verticillioides) did it give?
**A.** 500 µg/mL (≈ 1950 µM)

**Q.** And the MIC (Bipolaris maydis)?
**A.** 500 µg/mL (≈ 1950 µM)

**Q.** And the MIC (Ophiostoma minus)?
**A.** 31.2 µg/mL (≈ 122 µM)

**Q.** And the MIC (Aspergillus niger)?
**A.** 125 µg/mL (≈ 488 µM)

**Q.** And the MIC (Talaromyces islandicus)?
**A.** 250 µg/mL (≈ 976 µM)

**Q.** What about the MIC (Fusarium avenaceum) of the same compound?
**A.** > 500 µg/mL

**Q.** What about the MIC (Botrytis cinerea) of the same compound?
**A.** 62.5 µg/mL (≈ 244 µM)

**Q.** Which results are given for `C[C@@H]1C[C@@H](O)[C@@H](O)/C=C/[C@@H]2O[C@@H]2C(=O)O1` [MULTIPLOLIDE A]?
**A.** MIC (Fusarium verticillioides): > 500 µg/mL; MIC (Bipolaris maydis): 500 µg/mL (≈ 2330 µM); MIC (Ophiostoma minus): > 500 µg/mL; MIC (Aspergillus niger): 250 µg/mL (≈ 1170 µM); MIC (Talaromyces islandicus): 250 µg/mL (≈ 1170 µM); MIC (Fusarium avenaceum): > 500 µg/mL; MIC (Botrytis cinerea): > 500 µg/mL

**Q.** What does the source list for NYSTATIN?
**A.** MIC (Fusarium verticillioides): 62.5 µg/mL; MIC (Bipolaris maydis): 31.2 µg/mL; MIC (Ophiostoma minus): 31.2 µg/mL; MIC (Aspergillus niger): 15.6 µg/mL; MIC (Talaromyces islandicus): 15.6 µg/mL; MIC (Fusarium avenaceum): 62.5 µg/mL; MIC (Botrytis cinerea): 31.2 µg/mL
